ChEMBL document CHEMBL4513216, “Probing the Open Global Health Chemical Diversity Library for Multistage-Active Starting Points for Next-Generation Antimalarials” (ACS Infect Dis, 2020)

Assay: Toxicity liver stage against HepG2, at 10uM
Assay type: cell-based
Set-up: test concentration 10 uM, cell line HepG2-A16-CD81EGFP
Conditions: human, HepG2-A16-CD81EGFP cells; read-out: INHIBITION
In short: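 Uninfected HepG2-A16-CD81EGFP cells, 3 × 10^3 per well, 1536-well, plated on prespotted compound at 10 μM final, parasite-free screening media added to match infected plates; puromycin 10 μM positive, DMSO 0.5% negative; run in parallel with 48 h PbLuc assay at 37 °C, 5% CO2; viability by CellTiter-Glo luminescence, normalized to controls.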

Compound | cytotoxicity at 10 µM
F[C@@H]1CN(Cc2cccnc2)C[C@@H]1OCc1nc2ccccc2[nH]1 | 5.22%
COCCN1C[C@H]2CN(Cc3cccc(OC)c3)CCN2C1=O | 7.91%
O=C(O)CCn1ccc2cc(Br)ccc21 | 10.7%
COC(=O)[C@H](CCSC)NC(=O)Cn1ccc2c(Cl)cccc21 | 2.17%
COc1cc(C2SC(C)=Nc3c2c(=O)[nH]n3C2CCCC2)ccc1O (stereo not drawn) | 3.54%
O=C(CC1CCCC1)Nc1ccc(-n2cc(Br)cn2)nc1 | -51.2%
Cc1cc(C)nc(N2CCC(C(=O)Nc3n[nH]c(C(C)C)n3)CC2)n1 | 4.07%
COC(CNC(=O)C1CCCC1)c1ccc(C)s1 (stereo not drawn) | 4.45%
COc1ccc(C(=O)N2CCCC3(CCCC(=O)N3C)C2)cc1 (stereo not drawn) | -10.1%
Cc1cc(C(=O)N2C[C@@H]3CCCO[C@@H]3[C@H](N(C)C(C)C)C2)c(C)[nH]1 | 10.2%
Cc1noc(C[C@@H]2COC[C@H]3CN(S(=O)(=O)C4CC4)C[C@@H]23)n1 | 8.37%
CCS(=O)(=O)N1CCC2(CC1)CC[C@@]1(C(=O)NC)CN(C(C)=O)C[C@@H]21 | 6.1%
O=C([C@H]1C[C@H]2[C@H](CCN2Cc2cccs2)O1)N1CCOCC1 | 0.582%
COCCNC(=O)[C@@H]1CN(c2cc(OC)ncn2)C[C@H]2OCC[C@H]21 | -3.06%
c1cc(-c2ccc3c(c2)CCC32CCN(c3nncs3)CC2)co1 | -2.07%
Cc1noc([C@@H]2CC[C@@H]3[C@@H](CCN3S(=O)(=O)c3ccccc3)O2)n1 | 2.43%
COCCC(=O)NCc1ccc(-c2ccccc2C(=O)O)nc1 | 2.28%
Cn1nccc1CCC(=O)NC1CCCN(c2ccccn2)C1 (stereo not drawn) | 4.18%
CN(C)C(=O)c1c[nH]nc1C1CCN(S(=O)(=O)c2ccc(Cl)cc2)CC1 | -4.9%
Oc1nc(N2CCCC2)nc2c1CCN(Cc1cccnc1)CC2 | -7.25%
Cc1ccc(C(=O)N2CCCCC2c2[nH]ncc2S(C)(=O)=O)cn1 (stereo not drawn) | -6.72%
COc1ccccc1CN1CC[C@H]2[C@@H](C1)[C@H](c1ccsc1)CN2C(C)=O | -12.4%

Compound | cytotoxicity at 10 µM
CCOc1nnc(CN(CC)CC(=O)NC(C)(C)C)s1 | -13.7%
COCCN(Cc1ccccc1)C(=O)c1csc(-c2nnc[nH]2)n1 | 4.9%
Cn1ccnc(Nc2ccc3c(c2)CCN3C(=O)c2cccnc2)c1=O | -55%
FC(F)(F)CN1CCC(CNc2nc3ccccc3o2)C1 (stereo not drawn) | 2.7%
CC(C#N)CN(C)Cc1ccc(Cl)c2cccnc12 (stereo not drawn) | -40.4%
CCC(CC)c1cc(C(=O)N2CCN(C(C)C(N)=O)CC2)on1 (stereo not drawn) | 5.82%
O=C(CC1CCCO1)NS(=O)(=O)Cc1cc(-c2ccccc2)no1 (stereo not drawn) | 9.95%
COC(=O)c1ccc(NCc2csc(C)n2)cc1Cl | -5.08%
Cc1cc(Cl)ccc1NCC(=O)Nc1cc(C(C)(C)C)no1 | 0.521%
COc1ccc(C2(NCc3noc(C4CC4)n3)CCOCC2)cc1 | -6.44%
O=C(NCC1CCS(=O)(=O)C1)c1cccc(CN2CCCC2)c1 (stereo not drawn) | -0.986%
CC(=O)N1CCN(C(=O)CN(C)c2ccc(Cl)cn2)CC1 | 1.79%
CN(CC(=O)N1CCN(CC(C)(C)O)CC1)c1ccc(Cl)cn1 | -2.87%
CCCc1noc(CN2CCC(NC(=O)c3ccc(C)s3)CC2)n1 | -5.32%
COc1ccc(N2CCCN(C(=O)Cc3csc(C)n3)CC2)cc1 | 3.91%
Cc1ncc(CNC2CCc3nc(C(C)C)nn3C2)s1 (stereo not drawn) | 3.97%
CCn1ccnc1CN1CCN(CCc2ccncc2)CC1C (stereo not drawn) | -3.04%
Cc1ccc(-c2nc(CN3CCn4c(nnc4C4CC4)C3)no2)cc1 | -1.99%
CCOc1ccc(CN(C)C2CCN(c3cc(C)nn3C)C2=O)cc1 (stereo not drawn) | 1.66%
CC(C)CCN1CCN(C(=O)c2cnccn2)CC1 | 0.365%
Cc1n[nH]cc1CNCC(c1cccc(F)c1)N(C)C (stereo not drawn) | -0.0972%
CC(C)N(CCNC(=O)c1n[nH]c2ccccc12)C(C)C | -42.8%

Compound | cytotoxicity at 10 µM
Cc1nn(C)c(Cl)c1C1CCCN1Cc1cn2ccsc2n1 (stereo not drawn) | -44.5%
Cn1cc(CN2C[C@@H]3CN(C(=O)c4cccn4C)CCO[C@@H]3C2)cn1 | -110%
CCS(=O)(=O)N1CCC2(CC1)c1ncc(-c3cccnc3)n1CCN2C | -103%
C[C@H]1C[C@@H]2CCN(C(=O)c3cccn3C)C[C@H]2O1 | 10.1%
O=C(c1ccco1)N1CC[C@H]2[C@H]1CCN2CC1CCOCC1 | 5.12%
CNc1cc(-c2ccncc2)ncn1 | -13.9%
COc1ccc2c(c1)[C@@H](CCNC(C)=O)CC(C)(C)O2 | -6.33%
Cc1sc2ncc(-c3ccnc(NC4CCN(C)CC4)n3)c(=O)n2c1C | -7.75%
Fc1cccc(-n2nc(C3CC3)nc2CCn2cnnn2)c1 | -0.174%
O=C(Cn1cccn1)N(CCO)CCSc1ccc(Cl)cc1 | 0.513%
Cc1nc(N[C@H]2COC[C@@H]2N2CCCCC2)c2c(C)nn(C)c2n1 | -1.21%
CN(Cc1cc(-c2cccnc2)no1)C(=O)c1cccn1C | -1.1%
CN(C)CCCn1ccnc1C1CCN(C(=O)Cc2cccnc2)CC1 | 4.77%
CCOc1ccc2nc(CN3CCOC(CN)C3)ccc2c1 (stereo not drawn) | -3.54%
CC(Cc1cn(CCc2nc(N)cc(O)n2)nn1)c1ccccc1 (stereo not drawn) | -5.58%
Cc1ccc(CN2CCN(c3cc(NCCO)ncn3)CC2CCO)o1 (stereo not drawn) | 7.11%
O=C(CCN1CCOC(C(F)(F)F)C1)NCc1ccccc1Cl (stereo not drawn) | -3.13%
NC(=O)CCC1CCCN(c2ncnc3c2Cc2ccccc2OC3)C1 (stereo not drawn) | 0.721%
CCn1cc(N)c(-c2nnc3n2CCC3)n1 | -12.1%
COc1ccc(CNCc2cn(C)nc2C)cc1 | -1.42%
CN(CC(C)(C)O)C1CCCN(Cc2noc(C3CC3)n2)C1 (stereo not drawn) | 0.85%
Cc1cc(CN2CCN(C(=O)NCc3csc(C)n3)CC2)on1 | -2.95%

Compound | cytotoxicity at 10 µM
Cc1nc(CN2CCN(CCOc3ccc(C(C)C)c(C)c3)CC2)no1 | -11.2%
Cc1cnn(C2CCCN(C(=O)c3ccc(N4CCCC4)nn3)C2)c1 (stereo not drawn) | -2.38%
Cc1cc(C(=O)N2CCOC(c3nc(C(C)C)n[nH]3)C2)no1 (stereo not drawn) | -5.13%
COCc1nc(C(=O)N2CCCC(n3nc(C)cc3C)C2)cs1 (stereo not drawn) | -8.57%
CC(Cn1cccn1)NCc1nc(-c2ccccc2Cl)no1 (stereo not drawn) | -3.56%
O=C(CCc1ccsc1)N1CCC(Nc2cccnn2)CC1 | -4.71%
CC(=O)NCC1CCN(C(=O)NCCOc2ccc3c(c2)CCC3)CC1 | -5.31%
CC(C)c1nn(C)c(N2CCOCC2)c1CNCCC(=O)N(C)C | -16.5%
Cc1nc(CN2CCCN(C(=O)c3cccnc3O)CC2)cs1 | -8.51%
Cc1nc2n(n1)CC(NCc1nc(-c3cccnc3)no1)CC2 (stereo not drawn) | -3.44%
CC(NC(=O)CNCCn1cccn1)c1ccc2c(c1)OCCO2 (stereo not drawn) | -13%
Cc1nn(C)c(C)c1C1CCCN1C(=O)c1ccc(NC2CC2)nc1 (stereo not drawn) | -2.85%
Cc1nc(C2CCCN2Cc2nc(C)c(C)o2)no1 (stereo not drawn) | -2.53%
c1nc2n(n1)CC(NCc1csc(-c3ccsc3)n1)CC2 (stereo not drawn) | 3.79%
COCc1nc(C(=O)NS(=O)(=O)c2cc(F)ccc2F)cs1 | -2.22%
Cc1ccc(C(=O)N2CCN(C(=O)NC(C)Cn3ccnc3)CC2)o1 (stereo not drawn) | -1.47%
O=C(CSc1ccccc1Cl)NS(=O)(=O)c1ccc2c(c1)OCCO2 | -10.7%
Cn1ncc2c(=O)[nH]c(CN3CCCC3c3cccs3)nc21 (stereo not drawn) | -4.43%
Cc1nccn1CC1CCCN1S(=O)(=O)Cc1ccon1 (stereo not drawn) | -9.57%
CN1CCN(C(=O)c2cnc3c(cnn3C3CCCC3)c2)CC1 | -14.6%
Cc1cnn(CCC(=O)N2CCC(Nc3cccnn3)CC2)c1 | -8.11%
COc1ccccc1OCC(=O)NS(=O)(=O)c1ccc(C)s1 | -12.7%

Compound | cytotoxicity at 10 µM
COc1cccc(CN2C[C@@H]3CC[C@@](O)(c4ccccn4)[C@@H]3C2)c1OC | -9.94%
CC(N)Cc1ccccc1Sc1ccccc1 (stereo not drawn) | 5.41%
Cc1nc(O)cc(C2CCN(Cc3cccc(F)c3F)C2)n1 (stereo not drawn) | -1.19%
CC1CCN(C(=O)[C@H]2C[C@@H]3CCN(CC4CCOCC4)C[C@@H]3O2)CC1 | 9.85%
CNC(=O)CN1CCOCC12CCN(Cc1ccncc1)CC2 | 3.07%
O=S(=O)(C1CC1)N1CCC2(CN(c3ccccn3)C2)C1 | 5.25%
CS(=O)(=O)CC(=O)N1C[C@H]2CCC[C@@]2(COCc2ccccn2)C1 | 4.35%
O=C(N1CCCO1)[C@]12COC[C@H]1CN(Cc1cccnc1)C2 | 8.25%
Cc1cccc(CN2C(=O)CCC23CCN(Cc2cccn2C)CC3)n1 | 5.61%
Cc1cccc(CN2CCCn3c(nnc3CN3CCCC3=O)C2)n1 | 2.14%
CCC(C)(N)c1nc(=O)c(C(C)C)c(C)[nH]1 (stereo not drawn) | -6.17%
c1ccc(CCN2CCn3cc(Cn4cccn4)nc3C2)cc1 | -1.98%
Cc1cnc(N2C[C@@H]3CN(C4CCOC4)CCC[C@]3(C(=O)O)C2)nc1 (stereo partly drawn) | -111%
Cc1cccc(CNC2CCCc3c2cnn3C)c1 (stereo not drawn) | -8.77%
CC(C)Nc1ncnc2c1CCN(Cc1nccn1C)CC2 | 0.507%
CN(C)Cc1cncc2c1CCN(Cc1ccoc1)C2 | -103%
CNc1ncc(-c2csc(NC(=O)C[C@H]3COCCN3)n2)cn1 | -11.9%
CCC1=N[C@@]2(CC[C@@H]3CN(CC(C)C)C[C@@H]32)C(=O)N1 | 4.32%
COC1C[C@@H]2CN(C(=O)c3[nH]nc4c3CCCC4)C[C@@H]2C1 (stereo partly drawn) | 0.0252%
O=C(c1ccccc1)N1C[C@H]2CC[C@@H](C1)N(Cc1cc(F)ccc1Cl)C2 | -4.39%
